Reference: ChEMBL document CHEMBL1127086, “Syntheses and biological evaluations of 3'-deoxy-3'-C-branched-chain-substituted nucleosides” (1993)
The source made the active and inactive calls. The calls are words filed in the database; no cut-off is given here.

Legend:
[1] = tested on: CCRF-CEM; test: Tested in vitro for anticancer activity against replication of human CCRF-CEM lymphoblastic cell line after 72 hr incubation; type: functional; conditions: read-out: ED50 (the source's name)
How it was run: (§1)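 Suspension cultures at 37 °C, 5% CO₂. L1210, P388 and S-180 were grown in Fisher's medium and CCRF-CEM in RPMI 1640, each with 10% horse serum. Exponentially growing cells at 2 × 10⁴ cells/mL were exposed to various concentrations and counted at 24, 48 and 72 h. ED₅₀ for 50% growth inhibition at 72 h was estimated from dose-response curves, ≥2 independent experiments.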

[2] = tested on: L1210; test: Tested in vitro for anticancer activity against replication of murine leukemia L1210 cell line after 72 hr incubation; type: functional; conditions: Mus musculus, L1210, 72 h; read-out: ED50 (the source's name); how it was run: as §1
[3] = tested on: P388; test: Tested in vitro for anticancer activity against replication of murine leukemia P388 cell line after 72 hr incubation; type: functional; conditions: Mus musculus, P388, 72 h; read-out: ED50 (the source's name); how it was run: as §1
[4] = Tested in vitro for anticancer activity against replication of murine Sarcoma 180 cell line after 72 h incubation; type: functional; conditions: Mus musculus, 180, 72 h; read-out: ED50 (the source's name); how it was run: as §1
[5] = target: T1, Thymidine kinase, cytosolic (Homo sapiens) (UniProt P04183); test: […] thymidine kinase activity from K562 mammalian cells at 500 uM concentration; type: cell-based
T1 sequence (whole entry): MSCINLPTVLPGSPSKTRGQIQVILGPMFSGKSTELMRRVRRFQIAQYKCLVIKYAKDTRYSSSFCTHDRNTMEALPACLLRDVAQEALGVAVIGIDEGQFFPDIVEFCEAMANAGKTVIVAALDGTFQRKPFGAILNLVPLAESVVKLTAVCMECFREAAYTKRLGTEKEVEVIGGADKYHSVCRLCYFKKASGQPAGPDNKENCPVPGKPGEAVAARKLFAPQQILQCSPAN

[6] = tested on: Thymidine kinase (Human herpesvirus 1); test: Antiviral activity against thymidine kinase from Herpes simplex virus type-1 (KOS Strain) infected HeLa (Bu-25-TK-) cells at 500 uM concentration
[7] = tested on: Thymidine kinase (Human herpesvirus 2); test: Antiviral activity against thymidine kinase from Herpes simplex virus type-2 (333 Strain) infected HeLa (Bu-25-TK-) cells at 500 uM concentration
[8] = tested on: MT2; test: Antiviral activity against HIV-1(HTLV-III B) in MT-2 cells; Not active uM concentration; type: functional, cell-based; conditions: Homo sapiens
How it was run: (§2)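 MT-2 cells, 1 × 10⁴ per well in triplicate wells, infected with HIV-1 (HTLV-III) at MOI 0.5 TCID₅₀/cell, then given serial drug dilutions. MTT added after 7 days. Antiviral effect taken from A₅₇₀ of infected cells compared with A₅₇₀ of uninfected drug-free cells. Concentrations tested up to 100 μM.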

[9] = tested on: MT2; test: Antiviral activity against HIV-1(HTLV-III B) in MT-2 cells at 100 uM; Not active up to 100 uM concentration; type: functional, cell-based; conditions: Homo sapiens; how it was run: as §2

SMILES | EC50 [1] [µM] | EC50 [2] [µM] | EC50 [3] [µM] | EC50 [4] [µM] | inhibition [5] [%] | inhibition [6] [%] | inhibition [7] [%] | inhibition [8] | inhibition [9]
Cc1cn([C@@H]2O[C@H](CO)[C@@H](CO)[C@@H]2O)c(=O)[nH]c1=O | > 100 | > 100 | > 100 | > 100 | 0.7 | 11.7 | 6.9 | – | –
Cc1cn([C@@H]2O[C@H](CO)[C@@H](CN)[C@@H]2O)c(=O)[nH]c1=O | > 100 | > 100 | > 100 | > 100 | – | – | – | – | –
Cc1cn([C@@H]2O[C@H](CO)[C@@H](CN=[N+]=[N-])[C@@H]2O)c(=O)[nH]c1=O | > 100 | 10 | > 100 | > 100 | – | – | – | inactive | –
Cc1cn([C@@H]2O[C@H](CO)[C@@H](CN=[N+]=[N-])[C@H]2O)c(=O)[nH]c1=O | > 100 | > 100 | > 100 | > 100 | – | – | – | inactive | –
Cc1cn([C@@H]2O[C@H](CO)[C@@H](O)[C@@H]2O)c(=O)[nH]c1=O | – | – | – | – | 5 | – | – | – | –
Cc1cn([C@@H]2O[C@H](CO)[C@@H](CF)[C@@H]2O)c(=O)[nH]c1=O | > 100 | > 100 | > 100 | > 100 | 7.1 | 13.8 | 10.9 | inactive | –

Second part, led by results:

EC50 [1] [µM] | EC50 [2] [µM] | EC50 [3] [µM] | EC50 [4] [µM] | inhibition [5] [%] | inhibition [6] [%] | inhibition [7] [%] | SMILES | inhibition [8] | inhibition [9]
> 100 | > 100 | > 100 | > 100 | – | – | – | Cc1cn([C@@H]2O[C@H](CO)[C@@H](CN)[C@H]2O)c(=O)[nH]c1=O | – | –
> 100 | > 100 | > 100 | > 100 | 3 | 2.6 | 0 | Cc1cn([C@@H]2O[C@H](CO)[C@@H](CO)[C@H]2O)c(=O)[nH]c1=O | – | –
1 | 50 | 5 | 10 | 3 | 59.1 | 0 | Cc1cn([C@H]2C[C@H](CO)[C@@H](CO)O2)c(=O)[nH]c1=O | – | –
> 100 | > 100 | > 100 | > 100 | – | – | – | Cc1cn([C@H]2C[C@H](CN=[N+]=[N-])[C@@H](CO)O2)c(=O)[nH]c1=O | inactive | –
> 100 | > 100 | > 100 | > 100 | 5.4 | 85.2 | 4 | Cc1cn([C@H]2C[C@H](CF)[C@@H](CO)O2)c(=O)[nH]c1=O | – | inactive
> 100 | > 100 | > 100 | > 100 | – | – | – | Cc1cn([C@H]2C[C@H](CN)[C@@H](CO)O2)c(=O)[nH]c1=O | – | –
> 100 | > 100 | > 100 | > 100 | 2.5 | 7 | 4.9 | Cc1cn([C@@H]2O[C@H](CO)[C@@H](CF)[C@H]2O)c(=O)[nH]c1=O | – | inactive
